FLuc inhib CS: inhibits firefly luciferase, flagging false hits in luciferase inhibition screens | P08659 | ATPLite firefly luciferase biochemical luminescence, 10 min | inhibition, % at 10 µM | actives 1.5% (n = 200,000) | AID 1006;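 active means inhibition above about 50% when tested at 10 µM, limit read from the data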
Target sequence (P08659 whole entry, looked up): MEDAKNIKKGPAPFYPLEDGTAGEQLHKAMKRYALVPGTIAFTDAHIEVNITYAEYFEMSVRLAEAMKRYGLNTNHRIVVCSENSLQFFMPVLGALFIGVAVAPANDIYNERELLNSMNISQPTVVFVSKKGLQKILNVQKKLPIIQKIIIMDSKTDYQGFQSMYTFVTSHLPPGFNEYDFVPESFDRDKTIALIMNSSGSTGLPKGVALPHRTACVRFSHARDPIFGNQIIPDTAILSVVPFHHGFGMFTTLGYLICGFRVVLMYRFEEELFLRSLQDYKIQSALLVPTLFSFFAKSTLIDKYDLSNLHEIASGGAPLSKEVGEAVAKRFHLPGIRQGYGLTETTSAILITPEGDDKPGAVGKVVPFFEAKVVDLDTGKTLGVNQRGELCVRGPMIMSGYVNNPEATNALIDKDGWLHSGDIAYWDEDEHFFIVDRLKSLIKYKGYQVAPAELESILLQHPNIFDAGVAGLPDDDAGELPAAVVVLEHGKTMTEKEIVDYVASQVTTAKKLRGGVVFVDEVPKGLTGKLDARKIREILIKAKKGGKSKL
PPC-1+TRAIL kill: PPC-1 cancer cell killing with TRAIL present | AID 1443 | PPC-1 cells + TRAIL, ATPLite viability luminescence | cell killing (% activity), % at 4 µM or 5 µM | actives 0.41% (n = 220,000);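 active means cell killing above 50% in the first pass at 4 µM, then a duplicate retest at 5 µM averaging 50% or more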;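 further: plate controls were cells with TRAIL plus DMSO for no effect and medium-only wells lacking cells for full effect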
FLuc act counter: firefly luciferase counter-screen for stimulation assays; activation factor at 10 µM; ATPlite luciferase biochemical, luminescence, 10 min; 0 = ATP-free wells, 1 = DMSO control; 200,000 tested, under 10 active; P08659;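 active means luciferase activation factor, scaled between plate controls, of at least 2 with compound at 10 µM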
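System: luciferase plus luciferin reagent, cell-free; medium: PBS as buffer for the ATP substrate; dosing: test compounds dosed from 2 mM stocks in 100% DMSO; timing: 10 min post-reagent at room temperature; measured by: luminescence measurement of luciferase light output; evaluation: luciferase activation, seen as luminescence increase over controls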
TRAIL sens C8: sensitizes caspase-8 expressing cells to TRAIL; NB7+C8 cells + TRAIL, ATPlite viability luminescence; inhibition (viability loss, TRAIL sensitization), % at 10 µM; actives 1% (n = 360,000); AID 624354;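 active means compounds causing at least 50% loss of cell viability in the single-dose screen, relative to plate controls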
The depositor's hits bear a star; . = not tested or not shown. Hits are enriched below; roughly 1.6% of the tested compounds scored in any of these assays.

SMILES	FLuc inhib CS	PPC-1+TRAIL kill	FLuc act counter	TRAIL sens C8
O=C(NOCc1ccccc1)c1ccc(Cl)cc1Cl	.	.	.	58*
CC(=O)N(c1ccc(Cl)cc1)c1cn(C(C)=O)c2ccccc12	-3	13	1	-19
O=C(c1ccccc1F)N1CCN(c2ccc([N+](=O)[O-])c(N3CCOCC3)c2)CC1	90*	1	0.1	-5
Cc1cccc(NC(=S)NC(=O)c2oc3ccccc3c2C)n1	.	.	.	64*
N/C(=N\OC(=O)/C=C/c1ccccc1Cl)c1ccccn1	74*	28	0.3	31
Cc1ccsc1/C=N/Nc1nc2ccccc2[nH]1	74*	1	0.3	7
O=C(/C=C/Nc1ccccc1F)c1ccc(Br)cc1	80*	40	0.2	68*
CC(C)(C)OC(=O)C[C@@H]1C/C=C\C[C@H](CC(=O)N(CCO)Cc2ccccc2)C(=O)N[C@@H](c2ccccc2)COC1=O	.	.	.	-26
COC(=O)c1nc(NC(=S)NC(=O)c2cccs2)sc1C	.	.	.	50*
S=C(Nc1ccccc1)Nn1cnnc1	-13	9	1.1	3
COc1cc(Cl)c(NC2=CC(=O)C(=O)c3ccccc32)c(OC)c1	.	.	.	87*
COc1ccc(/C=C2\CC/C(=C\c3ccc(OC)c(OC)c3)C2=O)cc1OC	66*	39	0.3	64*
CCOC(=O)c1nnn(-c2nc(N3CCCC3)nc(N3CCCC3)n2)c1-c1ccccc1	-4	3	1	9
CC(NC(=O)c1cccc(Br)c1)c1ccccc1 (configuration not stated)	-5	0	1	0
Nc1ccc(C(=O)NN2C(=O)[C@H](Cl)C2c2ccc(Cl)cc2)cc1 (some centres not stated)	.	.	.	95*
Cc1ccc(OCC(=O)NC(=S)Nc2ccccn2)c(Br)c1	.	.	.	84*
N#Cc1ccc(NC(=O)Nc2ccc(Cl)cc2)cc1	4	0	1	58*
COc1ccc(/C=N/N2C(=O)CSC2=S)cc1	-1	12	1	-10
COc1ccccc1/C=N/Nc1nncc2ccccc12	48	13	0.5	19
Cc1ccc(S(=O)(=O)Nc2cc(C)cn(Cc3ccc(F)cc3)c2=O)cc1	.	.	.	17
CCOc1ccc(OCC(=O)Nc2cccc(S(=O)(=O)NC3=NCCC3)c2)cc1	.	.	.	63*
COc1ccc(/C(N)=N/OC(=O)c2ccco2)cc1	68*	34	0.3	48
Cc1ccc(-n2nnc(-c3cccnc3Cl)n2)cc1	72*	40	0.3	61*
O=C(Nc1ccc(Cl)c(Cl)c1)c1ccc(Cl)c(Cl)c1	.	2	.	-1
Cc1[nH]nc(C(F)(F)F)c1N=NN1CCOCC1	.	.	.	78*
SMILES	FLuc inhib CS	PPC-1+TRAIL kill	FLuc act counter	TRAIL sens C8
CCOc1ccccc1N1CCN(S(=O)(=O)c2ccc(F)c(F)c2)CC1	-6	3	1.1	-3
COc1cc(/C=N/NC(=S)N/N=C/c2cc(OC)c(OC)c(OC)c2)cc(OC)c1OC	68*	-1	0.3	16
CCCn1c(/C=C/c2ccccc2)nc2ccccc21	72*	37	0.3	53*
CCOc1ccc(S(=O)(=O)N2CCCCC2)cc1NC(=O)Cc1ccccc1	.	.	.	24
O=C1C2C(C(=O)N1/N=C/c1ccc([N+](=O)[O-])o1)C1C=CC2C12CC2 (configuration not stated)	-8	14	1.1	10
O=C(Nc1cc(S(=O)(=O)N2CCOCC2)ccc1N1CCCC1)c1cnccn1	-5	5	1	12
COc1ccc(-c2cn3c(C)c(C(=O)Nc4cccc(NC(C)=O)c4)sc3n2)cc1	0	-1	1	69*
NC(=O)COc1ccc(C(=O)/C=C2/C(=O)Nc3ccccc32)cc1	.	.	.	28
COc1cc(/C=N/NC(=O)c2nnn(-c3nonc3N)c2C)ccc1OCc1ccc(Cl)cc1	.	.	.	56*
O=C(O)c1cccc(N/N=C/c2cn(-c3ccccc3)nc2-c2cccs2)c1	54*	4	0.5	21
Cc1ccccc1C(=O)N/N=C/c1ccncc1	6	-9	0.9	-6
CC(C)(C)c1ccc(NC(=O)COc2ccc(-n3ccnc3)cc2)cc1	-2	22	1	15
C1=C(CCNc2ncnc3nc[nH]c23)CCCC1	1	21	1	7
CC(C)NC(=S)N/N=C/c1sc(N2CCCCC2)nc1-c1cccs1	53*	27	0.5	15
Cc1cccc(NC(=O)CC23CC4CC(C2)CC(n2nnc(C)n2)(C4)C3)c1	-2	3	1	26
CCOC(=O)N1CCN(c2c(N3CCc4ccccc43)c(=O)c2=O)CC1	-3	12	1	-1
CCc1nnc(NC(=O)c2nc(S(=O)(=O)Cc3ccccc3)ncc2Cl)s1	.	.	.	94*
CC(C)(C)[C@@H]1COC(=O)[C@@H](NC(=O)OCC2c3ccccc3-c3ccccc32)C/C=C\C[C@@H](CC(=O)NCCO)C(=O)N1	.	.	.	0
C=CCNC(=O)/C(=C\c1ccc(OC)cc1)NC(=O)c1ccc([N+](=O)[O-])cc1	-2	5	1	2
N#Cc1ccc(NC(=S)NC(=O)C2CCCCC2)cc1	.	.	.	7
CC(C)(C)C(=O)N1CCCC1C(=O)O (configuration not stated)	-7	41	1.1	-6
COC(=O)CCC(=O)c1oc2ccc(OC)cc2c1N	56*	17	0.4	17
COC(=O)C1=C(C)N(Cc2ccccc2)C(=NCc2cccc(Cl)c2)N[C@H]1c1cccc(F)c1	.	.	.	81*
COc1ccc(O)c(/C=N/N=C2/C(=O)Nc3ccccc32)c1	81*	3	0.2	16
Cc1ccc(NC(=O)COC(=O)Cn2c(C)csc2=O)cc1S(=O)(=O)N1CCOCC1	.	.	.	-13
SMILES	FLuc inhib CS	PPC-1+TRAIL kill	FLuc act counter	TRAIL sens C8
Cc1ccccc1NC(=O)CSc1ccc(-c2ccc(-n3cccn3)cc2)nn1	.	.	.	35
O=C(Nc1cccc(OC(=O)c2ccco2)c1)c1ccco1	2	5	1	22
Cc1cc(=O)[nH]c(N2CCN(c3ccc(Cl)cc3)CC2)n1	.	.	.	-4
O=C1C(=O)c2ccccc2C(O)=C1CCCCl	.	11	.	68*
O=C(c1ccccc1)c1cnc(Nc2ccccc2Cl)s1	62*	29	0.4	31
Cc1ccc(-c2nn(CC(=O)NCc3cc(-c4nn(C)c(=O)c5ccccc45)ccc3C)c(=O)c3ccccc23)cc1	-6	32	1.1	62*
O=C1/C(=C\c2ccc3ccccc3c2)CCCc2ccccc21	52*	20	0.5	19
Cc1ccc(C2=Nc3ccccc3N=C(C(Cl)Cl)C2)cc1	24	.	0.8	54*
COc1ccc(S(=O)(=O)Nc2ccc3c(c2)COC3=O)cc1OC	-8	-3	1.1	-1
CC1CCN(C(=O)c2ccc3c(c2)OCO3)CC1	.	.	.	-29
Oc1ccccc1-c1cc(-c2ccccc2)no1	51*	17	0.5	45*
Cc1ccc(O)c(-c2cc(-c3ccc(F)cc3)no2)c1	.	.	.	69*
CCOc1ccc(NC(=O)CCN2CCN(c3ccccc3F)CC2)cc1	-8	-16	1.1	1
COc1ccc(-c2cn3cccnc3n2)cc1F	57*	37	0.4	28
